Experimental data gathered from unrelated publications.
Lines come from different studies, so protocols differ.
Target: Cholinesterase (BCHE, Homo sapiens, UniProt P06276)
Effect on: enzyme activity
Mode: inhibitor

Structure (SMILES) | assay | IC50
COc1ccccc1C=NNC(=O)c1cc(-c2cn(C)c3ccccc23)on1 |  | > 100 µM
C#CCN(C)CCOc1cccc(CN(C)c2c3c(nc4ccccc24)CCCC3)c1 | Ellman | 2 µM
CCN(CC)c1ccc(C=NNC(=O)c2ccc(F)cc2)c(OS(=O)(=O)c2ccc(OC)cc2)c1 | Ellman | 0.0972 µM
O=[N+]([O-])c1c[nH]c(-c2n[nH]c(=S)n2/N=C/c2c(O)cc(O)cc2O)c1 | Ellman | 6.8 µM
C#CCN(C)CCCCCCOCc1ccc(CN(C)c2c3c(nc4ccc(C)cc24)CCCC3)cc1 | Ellman | 1.27 µM
O=[N+]([O-])c1c[nH]c(-c2n[nH]c(=S)n2/N=C/c2ccc(Br)c(Cl)c2)c1 | Ellman | 23.1 µM
C#CCN(C)CCCCCOc1cccc(CN(C)c2c3c(nc4ccccc24)CCCC3)c1 | Ellman | 0.33 µM
COc1cccc(C=NNC(=O)c2cc(-c3cn(C)c4ccccc34)on2)c1 |  | > 100 µM
COc1ccc(S(=O)(=O)Oc2cccc(C=NNC(=O)c3ccc(F)cc3)c2)cc1 | Ellman | 0.111 µM
CSc1ccc(C=NNC(=O)c2cc(-c3cn(C)c4ccccc34)on2)cc1 |  | > 100 µM
C#CCN(C)CCCCCCCCOc1cccc(CN(C)c2c3c(nc4ccccc24)CCCC3)c1 | Ellman | 0.91 µM
O=[N+]([O-])c1c[nH]c(-c2n[nH]c(=S)n2/N=C/c2ccc(Br)c(Br)c2)c1 | Ellman | 28.4 µM
COc1ccc(S(=O)(=O)Oc2ccc3ccccc3c2C=NNC(=O)c2ccc(F)cc2)cc1 | Ellman | 0.134 µM
Cn1cc(-c2cc(C(=O)NN=Cc3cccc(Br)c3)no2)c2ccccc21 |  | > 100 µM
COc1ccc(/C=N/n2c(-c3cc([N+](=O)[O-])c[nH]3)n[nH]c2=S)cc1 | Ellman | 26.2 µM
C#CCN(C)CCCCCCCOc1cccc(CN(C)c2c3c(nc4ccccc24)CCCC3)c1 | Ellman | 0.31 µM
O=[N+]([O-])c1c[nH]c(-c2n[nH]c(=S)n2/N=C/c2ccc(F)c(O)c2)c1 | Ellman | 9.7 µM
C#CCN(C)CCCCOCc1ccc(CN(C)c2c3c(nc4ccccc24)CCCC3)cc1 | Ellman | 1.47 µM
COc1cccc(C=NNC(=O)c2cc(-c3cn(C)c4ccccc34)on2)c1OC |  | > 100 µM
O=[N+]([O-])c1c[nH]c(-c2n[nH]c(=S)n2/N=C/c2ccc(F)c([N+](=O)[O-])c2)c1 | Ellman | 16.1 µM
COc1ccc(S(=O)(=O)Oc2ccc(C=NNC(=O)c3ccc(F)cc3)cc2OC)cc1 | Ellman | 0.0764 µM
COc1cccc(C=NNC(=O)c2cc(-c3cn(C)c4ccccc34)on2)c1O |  | > 100 µM
O=[N+]([O-])c1c[nH]c(-c2n[nH]c(=S)n2/N=C/c2ccc(F)cc2O)c1 | Ellman | 7.8 µM
